Results as given in PMC4355479 (Molecular cell, 2015).

Assays:
[1] = system: MZM-REP protein of Mib1 with deletion of residues 315-330; assay: ITC with crystallization construct MZM-REP; assay type: binding; details: Table S1
Outline: (§1)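 MZM-REP protein is expressed as an N-terminal His6-SUMO fusion and loaded in the ITC cell at 42 μM, 25 C, stirred at 1000 RPM. Jag1 tail polypeptide is the titrant. Binding parameters come from a one-site binding model fit.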

[2] = system: Mib1 with deletion of either the MZM or REP region; assay: Co-immunoprecipitation with Mib1 lacking MZM or REP region; assay type: cell-based; details: HEK293T cells, Figure S1A
[3] = system: mutated Mib1 (ΔRNG); assay: Co-immunoprecipitation with Mib1 mutated at MZM and/or REP interface; assay type: cell-based; details: HEK293T cells, Figure 5D
Outline: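 Myc-tagged Mib1 (ΔRNG) and V5-tagged Jag1 co-transfected into sub-confluent HEK293T cells by lipofection. After 48 hr, cells lysed on ice in 0.5% Fos-Choline 12, 50 mM HEPES pH 7.4, 150 mM NaCl, DTT, ZnCl2, CaCl2 and protease inhibitors. Cleared lysate incubated with anti-V5 agarose for 1 hr at 4 C. Beads washed 3x, then analysed by anti-Myc and anti-V5 Western blot.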

[4] = system: Mib1 with Asp to Asn mutations in one or both Mib repeat(s); assay: Co-immunoprecipitation with Mib1 Asp to Asn mutants in one or both Mib repeat; assay type: cell-based; details: HEK293T cells, Figure S3D
[5] = system: MZM-REP, REP mutant; assay: ITC with REP mutant of MZM-REP; assay type: binding; details: 25 C; 42 μM; HEPES pH 7.4, 500 mM NaCl; REP side mutated; Figure 5C
Outline: as §1

Substance | effect of Mib1 Δ315-330 deletion on binding to Jag1 [1] | co-immunoprecipitation with Mib1 lacking MZM or REP region [2] | co-immunoprecipitation with Mib1, both interfaces mutated ([3]; both interfaces in combination) | co-immunoprecipitation with Mib1, MZM interface mutated ([3]; mutation targeting MZM:N-box interface alone) | co-immunoprecipitation with Mib1, REP interface mutated ([3]; mutation targeting REP:C-box interface alone) | contribution of Mib repeats to C-box binding, co-immunoprecipitation [4] | binding to REP mutant by ITC [5]
Jag1: Jag1 construct, V5-tagged in co-immunoprecipitation | does not deleteriously affect binding | eliminates co-immunoprecipitation (co-IP) | prevent co-immunoprecipitation | prevent co-immunoprecipitation | prevent co-immunoprecipitation | first Mib repeat exerts a dominant role in C-box binding | –
full-length tail: Jag1 intracellular tail; HA-tagged in ubiquitin transfer; as DLL4 chimera in reporter assay | – | – | – | – | – | – | attenuates binding
